Assays:
Assay type in all cases: cell-based
[1] = tested on: LAD2 human mast cells; test: Mast cell degranulation assay; conditions: 30 min at 37°C
Outline: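 LAD2 cells were washed and resuspended at 0.5 × 10^6 cells/mL in 0.4% BSA-HEPES buffer, then exposed to compound for 30 min at 37°C in 5% CO2. β-Hexosaminidase was measured in supernatants and in 0.1% Triton X-100 lysates by p-nitrophenyl N-acetyl-β-D-glucosamide hydrolysis in 0.1 M sodium citrate (pH 4.5) for 90 min at 37°C. Release is expressed as percent of total content.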

[2] = target: T1, Mrgprb2 (Mus musculus, UniProt Q3KNA1); test: Calcium imaging / FLIPR EC50 determination in HEK293 cells expressing Mrgprb2; conditions: HEK293 cells stably expressing Mrgprb2 and Gα15
T1 sequence (Q3KNA1 1-338): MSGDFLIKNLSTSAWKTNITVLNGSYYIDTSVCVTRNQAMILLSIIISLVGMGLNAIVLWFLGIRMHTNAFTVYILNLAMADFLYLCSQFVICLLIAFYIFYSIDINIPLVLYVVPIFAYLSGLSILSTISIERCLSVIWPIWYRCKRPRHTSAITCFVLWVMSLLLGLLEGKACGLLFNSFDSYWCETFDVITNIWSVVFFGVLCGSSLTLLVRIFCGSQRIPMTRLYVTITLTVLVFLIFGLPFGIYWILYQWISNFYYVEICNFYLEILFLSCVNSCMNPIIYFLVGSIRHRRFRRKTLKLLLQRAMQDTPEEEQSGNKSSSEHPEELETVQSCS
Outline: (§1)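 HEK293 cells stably co-expressing Gα15 with the receptor were seeded at 4 × 10^4 cells/well and cultured overnight. After dye loading for 60 min at 37°C and 15 min recovery at RT, fluorescence was recorded on a Flexstation for 120 s. Compound, dissolved in HBSS+HEPES, was added as a 3X solution at 30 s. Response was taken as maximum minus minimum signal, averaged from duplicate wells. EC50 was fitted per trial after normalising to that trial's peak response.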

[3] = target: T2, MRGPRX2 (Homo sapiens, UniProt Q96LB1); test: Calcium imaging / FLIPR EC50 determination in HEK293 cells expressing MRGPRX2; conditions: HEK293 cells stably expressing MRGPRX2 and Gα15
T2 sequence (Q96LB1 1-330): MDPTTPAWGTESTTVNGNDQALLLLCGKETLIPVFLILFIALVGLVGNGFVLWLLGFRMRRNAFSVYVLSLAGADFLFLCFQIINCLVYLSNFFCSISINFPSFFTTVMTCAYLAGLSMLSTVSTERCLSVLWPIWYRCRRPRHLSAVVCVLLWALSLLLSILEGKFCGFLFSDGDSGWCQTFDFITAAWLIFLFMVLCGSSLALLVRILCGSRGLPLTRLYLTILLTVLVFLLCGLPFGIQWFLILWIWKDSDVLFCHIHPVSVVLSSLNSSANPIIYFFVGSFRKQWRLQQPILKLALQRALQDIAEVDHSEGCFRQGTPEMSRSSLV
Outline: as §1

With autoinducer-2 [AI-2] the β-hexosaminidase release [1] was “did not activate”, the “activation of Mrgprb2-HEK cells (Ca2+ mobilization)” value [2] was “did not activate” and the “activation of MRGPRX2-HEK cells (Ca2+ mobilization)” value [3] was “did not activate”.

With competence stimulating peptide [CSP] the “activation of Mrgprb2-HEK cells (Ca2+ mobilization)” value [2] was “activated” and the “activation of MRGPRX2-HEK cells (Ca2+ mobilization)” value [3] was “activated”.

— paper PMC6649664 (Cell host & microbe, 2019)
